# Bioassay records: PubChem BioAssay, Sanford-Burnham Center for Chemical Genomics
# Only some compounds are listed: those with a hit (about 4.4% of all), similar ones and a draw of the others.
# EBI2 block: EBI2 (human) antagonism. EBI2 beta-arrestin recruitment, luminescence, 7a,25-OHC stimulated. inhibition, % at 5 µM. 360,000 compounds, 0.81% hits. AID 651636; in the data active = inhibition above about 38%;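 note: enzyme fragment complementation signal reports receptor beta-arrestin coupling in cells; 0% = agonist plus DMSO wells and 100% = wells without agonist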
# Target sequence (P32249 whole entry, looked up, the tested form may be a part): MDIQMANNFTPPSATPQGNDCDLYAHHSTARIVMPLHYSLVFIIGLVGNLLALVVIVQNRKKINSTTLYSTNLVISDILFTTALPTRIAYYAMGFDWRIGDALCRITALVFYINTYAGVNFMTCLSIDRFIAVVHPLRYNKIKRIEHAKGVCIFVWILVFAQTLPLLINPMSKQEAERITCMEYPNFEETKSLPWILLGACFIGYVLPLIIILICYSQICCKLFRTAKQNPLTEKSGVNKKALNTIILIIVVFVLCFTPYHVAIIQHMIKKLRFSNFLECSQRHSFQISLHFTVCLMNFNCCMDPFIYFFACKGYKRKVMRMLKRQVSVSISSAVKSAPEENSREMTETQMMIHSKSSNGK
# NR3A LBD binder: modulators (binders) of human NR3A ligand-binding domain. NR3A LBD differential scanning fluorimetry, Tm shift; 0% = protein alone, 100% = glycine-bound protein. 340,000 compounds, 2.5% hits. Tm shift relative to glycine control, % at 25 µM;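 active = melting temperature shift of at least 10% of the positive control shift, at one fixed dose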
# SENP1 FRET inh: SENP1 (human) catalytic domain inhibition | 360,000 compounds, 0.21% hits | inhibition, % at 10 µM | recombinant SENP1 catalytic domain, CyPet-SUMO1-YPet FRET cleavage;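 active = inhibition at least 30% at 10 µM, raw YFP signal under a set limit, fluorescence ratio 0.5 to 1.5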;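 note: 0% = enzyme with DMSO and 100% = no enzyme wells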
#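 material = recombinant human SENP1 catalytic domain, His6-tagged | quantity = 20 pM enzyme | reagent = 25 nM SUMO1 FRET substrate | compound dosing = 10 µM single point, 0.5% DMSO | timing = 50 min enzyme reaction, room temperature, light-protected | detection = FRET, CFP and YFP emission | control set = no-enzyme low, enzyme-DMSO high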
# MPTP inh: blocks calcium-induced mitochondrial swelling. 360,000 compounds, 1.4% hits. inhibition, % at 10 µM. isolated mouse mitochondria, Ca2+ swelling absorbance, 30 min;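 active = inhibition of 50% or more, scaled per plate between neutral and stimulator controls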;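 note: 0% = DMSO wells given calcium and 100% = 1 mM EGTA wells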
# * marks the source's active call; other numbers are inactive results; / = no result given.
SMILES,EBI2 block,NR3A LBD binder,SENP1 FRET inh,MPTP inh
COc1ccc(CNC(=O)c2ccc3c(=O)n(-c4ccccc4)c(=O)[nH]c3c2)cc1,-2,0,1,0
Cc1cc(C)c2nc(NC(=O)[C@@H](NC(=O)c3cccc(S(=O)(=O)N4CCOCC4)c3)C(C)C)sc2c1,19,34*,0,5
CCOC(=O)Nc1c(Cl)n(C)c(=O)n(C)c1=O,3,11*,-9,-1
C[C@@]12CC[C@H]3OC(=O)C=C3C1CC[C@@]13CC(CCC12)[C@](CO)(O[C@H]1O[C@H](CO)[C@@H](O)[C@H](O)[C@H]1O)C3 (stereo partly specified),-5,1,-3,1
COc1cc2c(CCNC(C)=O)c[nH]c2cc1O,-6,0,7,1
COc1ccc(-n2ncc3c(Nc4cccc(C)c4)ncnc32)cc1,23,29*,2,2
CCOC(=O)c1c(-c2ccccc2)csc1NC(=O)/C(C#N)=C/c1ccc(O)c(OC)c1,31,27*,-24,12
CCOc1ccc(C(=O)NCc2ccccc2)cc1Br,2,12*,2,6
O=[N+]([O-])C1C(c2ccccc2)C12c1ccccc1-c1ccccc12 (stereo unspecified),-9,/,3,1
Nc1[nH]c(=O)[nH]c(=O)c1N=Nc1cccc(Cl)c1,-3,16*,0,1
COc1cccc(/C=N/Nc2nc(Nc3ccc([N+](=O)[O-])cc3)nc(N3CCCC3)n2)c1O,13,23*,1,0
Cc1ccc(-c2nc(=O)[nH]c3ccccc23)cc1,-12,-1,2,1
COc1ccc(NC(=O)COc2cccc(-n3cnnn3)c2)cc1,9,15*,3,0
CC1(C)CC(=O)C/C(=N\NC(=O)C2C3CCCCC32)C1 (stereo unspecified),4,-3,-5,2
O=C(COc1ccc(/C=N/NC(=O)c2ccncc2)cc1)Nc1ccc([N+](=O)[O-])cc1,4,-6,3,2
O=C(Nc1ccc(F)cc1)C(c1ccccc1OC(F)(F)F)N1CCN(C(=O)c2ccco2)CC1 (stereo unspecified),-1,/,2,1
COc1ccc(CNC(=O)/C=C/c2ccc(OCCCF)cc2)cc1,17,-8,0,1
Nc1cc(N)nc(SCC(=O)c2ccc3c(c2)NC(=O)CO3)n1,-7,153*,-2,0
COC(=O)c1ccccc1NC(=O)c1nc(S(=O)(=O)Cc2ccccc2)ncc1Cl,86*,-2,-3,-2
O=C1N=C(O)CN1/N=C/c1ccc(-c2ccc([N+](=O)[O-])cc2)o1,4,-2,-10,/
COc1ccc(-c2cn[nH]c2-c2ccc(OCc3ccccc3)cc2O)cc1,22,12*,2,6
C/C(N)=C(/C#N)C(=O)COC(=O)c1cc(-c2ccc(Br)cc2)nc2ccccc12,24,18*,0,0
Cc1ccc2nc(-c3ccc(NC(=O)CN4C(=O)NC(C)(c5ccc(OC(F)F)cc5)C4=O)cc3)sc2c1 (stereo unspecified),-10,35*,-3,-1
C=CCN1C(=O)c2ccc(C(=O)NCCc3ccc(OC)c(OC)c3)cc2C1=O,2,5,1,0
C[C@H](CO)N1C[C@H](C)[C@@H](CN(C)C(=O)Nc2ccccc2)Oc2ccc(NC(=O)Nc3ccc(C(F)(F)F)cc3)cc2C1=O,-10,11*,2,0
SMILES,EBI2 block,NR3A LBD binder,SENP1 FRET inh,MPTP inh
CCOC(=O)c1c(NC(=O)c2cc3n(n2)C(C(F)(F)F)CC(c2ccccc2)N3)sc(C)c1C (stereo unspecified),11,18*,9,3
CCCN(CCC)Cc1c(C(=O)N/N=C/c2c[nH]c3ccccc23)nnn1-c1nonc1N,7,22*,-3,0
COc1cc2cc(CCOC(=O)c3ccc(F)cc3)oc(=O)c2cc1OC,-10,5,0,-1
Cc1ccc(O)c(-c2cc(C(=O)Nc3ccc(S(=O)(=O)Nc4nccc(C)n4)cc3)[nH]n2)c1,3,30*,2,5
CC(C)C(=O)NCCc1c[nH]c2ccccc12,-10,5,2,1
Cc1cc(C)n(CC(O)COc2ccccc2Br)n1 (stereo unspecified),1,-1,2,1
Cc1csc(NC(=O)c2sc3nc(-c4cccs4)ccc3c2N)n1,/,28*,/,/
CC(=O)C1=C(O)C(=O)N(c2nccs2)C1c1ccccc1 (stereo unspecified),-5,-1,-2,-1
COc1ccc(Cn2nnnc2C(CC(C)C)N2CCN(c3ccccc3)CC2)cc1 (stereo unspecified),20,18*,2,6
CCOC(=O)C1CCCN(C2=NC(=O)/C(=C/c3ccc(N(C)C)cc3)S2)C1 (stereo unspecified),45*,0,-23,2
